Measurements published in the RNAGym collection of RNA variant scans (doi:10.1126/science.aae0568).
Fewer inactive variants are shown than the library holds.

B1: tRNA (parent)
chain: GUUCCGUUGGCGUAAUGGUAACGCGUCUCCCUCCUAAGGAGAAGACUGCGGGUUCGAGUCCCGUACGGAACG

Variants of: B1
Assay: yeast fitness relative to wild type (ratio to wild type); higher = fitter; tRNA-Arg(CCU), competitive growth, 37 C, YPD
How it was run: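 Changes in genotype frequencies gave Darwinian fitness relative to wild type. Frequencies were read by 100-nucleotide paired-end sequencing of gene amplicons before and after pooled Saccharomyces cerevisiae strains, carrying tRNA-Arg(CCU) gene variants at the native locus, were competed in YPD at 37°C for 24 hours in six replicates. A genotype was kept only with ≥ 100 starting reads, and estimates < 0.5 were set to 0.5.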
For U8C A42U U53A, the yeast fitness was at most 0.5.
For U8C C30U A57G, the yeast fitness was 0.533.
With U8C A42G C55A the yeast fitness was at most 0.5.
Work on U8C A21U A69U yielded a yeast fitness of 0.527.
U8C C30G C49A G67A G68A gave a yeast fitness of at most 0.5.
U8C A14U C34G C46A C62U A69C showed a yeast fitness of at most 0.5.
With U8C C30U A37G the yeast fitness was at most 0.5.
U8C G10A C22G gave a yeast fitness of at most 0.5.
Work on U8C A20C G56A C61U yielded a yeast fitness of 0.532.
With U8C C33G A43C C66A the yeast fitness was at most 0.5.
U8C A21U C27G C29U U32C gave a yeast fitness of at most 0.5.
U8C G25A gave a yeast fitness of 0.931.
U8C C22G U28A C33G A57C showed a yeast fitness of at most 0.5.
Work on U8C A21U G39C G50A yielded a yeast fitness of at most 0.5.
With U8A U16G the yeast fitness was 0.628.
U8C G9A C34U G39C showed a yeast fitness of at most 0.5.
In the case of U8C C27U C49U G52A C60A, the yeast fitness is reported as at most 0.5.
For U8C A42G C61U, the yeast fitness was 0.526.
U8C A14C C30G gave a yeast fitness of at most 0.5.
In the case of U8C C27U C66U A69U, the yeast fitness is reported as at most 0.5.
U8C A20G C27U C30U A42G C60A gave a yeast fitness of 0.711.
Work on U8C A21U G56C G63A U64C G67C yielded a yeast fitness of at most 0.5.
For U8C C24G U26C, the yeast fitness was at most 0.5.
Work on U8A U28C C61A G67C yielded a yeast fitness of at most 0.5.
U8C G23C C29G showed a yeast fitness of at most 0.5.
Variant U8C C46G has a yeast fitness of 1.04.
U8C A15C A45C C62G showed a yeast fitness of 0.535.
Variant U8C C22G C49U has a yeast fitness of 0.726.
U8C A14C G50A A57C showed a yeast fitness of at most 0.5.
For U8C A37C C49G, the yeast fitness was at most 0.5.
In the case of U8C A20G C66A, the yeast fitness is reported as at most 0.5.
Variant U8A G51C has a yeast fitness of 0.534.
For U8C C29U U35G, the yeast fitness was at most 0.5.
U8C C62U gave a yeast fitness of 0.881.
In the case of U8C C11U A36U, the yeast fitness is reported as at most 0.5.
In the case of U8C A20U U28A C62U G67U, the yeast fitness is reported as at most 0.5.
U8C C22A A36C G63C gave a yeast fitness of at most 0.5.
In the case of U8C G18U A21C G63A, the yeast fitness is reported as at most 0.5.
For U8C A14C C31U, the yeast fitness was at most 0.5.
For U8C C11U G23A C31U A45C G48A G67A, the yeast fitness was at most 0.5.
In the case of U8C A21U C24U U32A C55G, the yeast fitness is reported as at most 0.5.
U8C C33G C34G C46U gave a yeast fitness of at most 0.5.
In the case of U8C G17C C22U C34A, the yeast fitness is reported as at most 0.5.
U8C C34U C55A C62U gave a yeast fitness of 0.619.
In the case of U8C C24A C46G G52C U59A, the yeast fitness is reported as at most 0.5.
For U8C A65U, the yeast fitness was 0.957.
U8C C11A U19G A36G U54C A69C gave a yeast fitness of at most 0.5.
For U8C C46A C62U, the yeast fitness was 0.774.
Work on U8A U32G A37G U54G G56A yielded a yeast fitness of at most 0.5.
U8C G12C G63C gave a yeast fitness of 0.577.
For U8A U35A A36G A57C, the yeast fitness was at most 0.5.
U8A U32C G44C C62U showed a yeast fitness of at most 0.5.
U8C G23C C29G A43U G50A A65C showed a yeast fitness of at most 0.5.
For U8C G23A C34A A42U C46A C55G A65G, the yeast fitness was at most 0.5.
With U8A U47A the yeast fitness was 0.619.
Work on U8A U47C yielded a yeast fitness of 0.723.
Work on U8C G10A U16A A65G yielded a yeast fitness of 0.605.
U8A G56U G67A A70C gave a yeast fitness of at most 0.5.
Variant U8C C60U has a yeast fitness of 0.832.
In the case of U8C C60G, the yeast fitness is reported as 0.705.
U8A U13A A15U C46G A69U gave a yeast fitness of at most 0.5.
For U8C C24G G38C, the yeast fitness was at most 0.5.
Work on U8C G23A A57C yielded a yeast fitness of 0.661.
Variant U8C C31U G48C C55A C60G A69G has a yeast fitness of at most 0.5.
With U8C G17A A40U G48A the yeast fitness was at most 0.5.
U8C A15U U16A U26A gave a yeast fitness of at most 0.5.
For U8C G12A G51A C66A, the yeast fitness was at most 0.5.
For U8A U13A A14C U16C G67A, the yeast fitness was at most 0.5.
With U8C G17A U54A G56C the yeast fitness was at most 0.5.
Work on U8C A14G G23A yielded a yeast fitness of at most 0.5.
Work on U8C A42U G63A A70G yielded a yeast fitness of at most 0.5.
Variant U8A U28A C33A A36U A57G has a yeast fitness of at most 0.5.
Variant U8C C31G G50C G56C has a yeast fitness of at most 0.5.
Work on U8C G17A G50A A69C yielded a yeast fitness of at most 0.5.
Variant U8C G9A G17C G56C has a yeast fitness of 0.532.
U8C A14U C30A gave a yeast fitness of at most 0.5.
For U8A U19C A21C G39C C61U, the yeast fitness was at most 0.5.
In the case of U8C A14C, the yeast fitness is reported as 0.66.
U8C A14G gave a yeast fitness of 0.934.
U8C C24G G38C A57U gave a yeast fitness of at most 0.5.
Variant U8C A15U G25A C34G U54A has a yeast fitness of at most 0.5.
U8C A36G G44A C46U gave a yeast fitness of 0.674.
Variant U8C C29U G56C has a yeast fitness of 0.538.
U8C C22A U47A gave a yeast fitness of at most 0.5.
In the case of U8C C29U A43G C66U, the yeast fitness is reported as at most 0.5.
With U8C G18C C33U A65C A69C the yeast fitness was 0.549.
U8C A14G A20U C30G A37G G44A gave a yeast fitness of at most 0.5.
U8A G44C C66U gave a yeast fitness of at most 0.5.
In the case of U8C A15C A20U, the yeast fitness is reported as 0.544.
U8C C31A A42G A57U U59A gave a yeast fitness of at most 0.5.
For U8C C27G C30G C46U C49G, the yeast fitness was at most 0.5.
U8C C30G U53C C60A C61A C66G gave a yeast fitness of at most 0.5.
For U8C C27G A57C, the yeast fitness was 0.586.
U8C A37G G39C gave a yeast fitness of at most 0.5.
With U8C A14G C27U U32A the yeast fitness was at most 0.5.
With U8C G9A C22G U32G C49G the yeast fitness was at most 0.5.
Variant U8A U26G U35C G63A A70G has a yeast fitness of at most 0.5.
In the case of U8C C11G G18C C49A A70C, the yeast fitness is reported as at most 0.5.
Work on U8C C24U A45G C46G C55G yielded a yeast fitness of at most 0.5.
Variant U8C C27U U35A U59C has a yeast fitness of at most 0.5.
For U8A U47G G56A, the yeast fitness was at most 0.5.
U8C G17C C31A G68A gave a yeast fitness of at most 0.5.
With U8C A43U the yeast fitness was 1.03.
Work on U8C A43G yielded a yeast fitness of 0.93.
Work on U8C A21U C34A A40C yielded a yeast fitness of 0.627.
With U8A G67U the yeast fitness was 0.636.
U8A G67C gave a yeast fitness of 0.736.
U8A U64G showed a yeast fitness of 0.554.
With U8A U16A G23A C34U G39A G58C the yeast fitness was 0.559.
U8C A43G A70C gave a yeast fitness of 0.74.
Variant U8C C11G G25A C60A C62U G68C has a yeast fitness of at most 0.5.
Work on U8C A14G G23U A65C yielded a yeast fitness of at most 0.5.
U8C C27U G41C C61G gave a yeast fitness of 0.551.
For U8C A15C G63A, the yeast fitness was at most 0.5.
U8C C27U C31A G56A gave a yeast fitness of at most 0.5.
U8C C30A G39A U47A G63C gave a yeast fitness of at most 0.5.
U8C G9C U13A G25A A40C A57C C61A G67A gave a yeast fitness of at most 0.5.
With U8C C27U A36C G39C G48C G63U A70U the yeast fitness was at most 0.5.
U8C G9A U13A A15G A37U C46U G68A showed a yeast fitness of at most 0.5.
U8C G23C C29G A45U C66U gave a yeast fitness of at most 0.5.
For U8A U26A C29A A65C, the yeast fitness was 0.761.
U8C C34U A45C A69C A70C showed a yeast fitness of at most 0.5.
With U8C A15C U32A A70C the yeast fitness was at most 0.5.
Work on U8C C31G G50A yielded a yeast fitness of 0.615.
In the case of U8C C30G C31G U64G C66U, the yeast fitness is reported as at most 0.5.
Work on U8C A36G A70C yielded a yeast fitness of 0.644.
U8C C27U A70G gave a yeast fitness of 0.738.
Variant U8C A15U C33G C62G has a yeast fitness of at most 0.5.
Variant U8C G18A C27G C34A U47A has a yeast fitness of at most 0.5.
Work on U8A U19G C22U yielded a yeast fitness of at most 0.5.
Variant U8C A36C has a yeast fitness of 0.577.
U8C A20U A21U U26G C31A A45U gave a yeast fitness of 0.54.
U8C G9A G10A G23C C29U A36C C49G A70U showed a yeast fitness of 0.534.
In the case of U8C G23C C29G A45U, the yeast fitness is reported as at most 0.5.
U8A G56A G67C showed a yeast fitness of at most 0.5.
U8C A36U G38A A45U C49U C61G gave a yeast fitness of at most 0.5.
In the case of U8A U28G, the yeast fitness is reported as 0.661.
For U8C G10A G23C C33U, the yeast fitness was 0.611.
In the case of U8C C22A G39A U47A, the yeast fitness is reported as at most 0.5.
U8C G10C showed a yeast fitness of 0.639.
U8C A45C C62G A65C showed a yeast fitness of at most 0.5.
U8C A37C G51A gave a yeast fitness of at most 0.5.
With U8A U26G C46G the yeast fitness was at most 0.5.
Variant U8C A45G C49A has a yeast fitness of 0.574.
With U8C C49U the yeast fitness was 0.903.
In the case of U8C C49A, the yeast fitness is reported as 0.704.
In the case of U8C C22A C33G G39C C46U G52A C66U, the yeast fitness is reported as at most 0.5.
With U8C C11G A15U A20G A21G G38C C60G the yeast fitness was 0.568.
U8C C30U C31A C33G C60A gave a yeast fitness of 0.586.
U8A U28C C33A gave a yeast fitness of at most 0.5.
U8C A45C A65C gave a yeast fitness of at most 0.5.
With U8C A43C C49G A57G the yeast fitness was at most 0.5.
U8C G10A A40G G67A showed a yeast fitness of 0.593.
For U8C C29A C34G A36G A40C U47A, the yeast fitness was at most 0.5.
Variant U8C A15G G25A C49U A65U has a yeast fitness of at most 0.5.
Work on U8C A20G yielded a yeast fitness of 0.941.
U8C A20U showed a yeast fitness of 0.92.
Work on U8C A20C yielded a yeast fitness of 0.985.
With U8C C27U C62G the yeast fitness was at most 0.5.
U8C C11U G58U C61A showed a yeast fitness of at most 0.5.
For U8C A21G, the yeast fitness was 1.03.
Variant U8C C22G A37G C60A A70G has a yeast fitness of at most 0.5.
In the case of U8C A20C A21C A36U A45C, the yeast fitness is reported as at most 0.5.
For U8C C27G G44A, the yeast fitness was at most 0.5.
U8C C22A C29G G44A U64G gave a yeast fitness of at most 0.5.
Variant U8A U28A C33A A36U has a yeast fitness of 0.541.
In the case of U8C C30G C31G G48A, the yeast fitness is reported as at most 0.5.
